Results taken from ChEMBL document CHEMBL1134334, “3-Aryl[1,2,4]triazino[4,3-a]benzimidazol-4(10H)-ones: a new class of selective A1 adenosine receptor antagonists” (J Med Chem, 2001).

Key:
[1] = target: Adenosine receptor A2a (Bos taurus); experiment: Displacement of [3H]-CGS- 21680 from adenosine A2a receptor of bovine striatal membrane
Adenosine receptor A1 [2] = target: T1, Adenosine receptor A1 (Bos taurus, UniProt P28190); experiment: Displacement of [3H]CHA from adenosine A1 receptors was determined in bovine cortical membranes; format: cell membranes
T1 sequence (P28190 whole entry): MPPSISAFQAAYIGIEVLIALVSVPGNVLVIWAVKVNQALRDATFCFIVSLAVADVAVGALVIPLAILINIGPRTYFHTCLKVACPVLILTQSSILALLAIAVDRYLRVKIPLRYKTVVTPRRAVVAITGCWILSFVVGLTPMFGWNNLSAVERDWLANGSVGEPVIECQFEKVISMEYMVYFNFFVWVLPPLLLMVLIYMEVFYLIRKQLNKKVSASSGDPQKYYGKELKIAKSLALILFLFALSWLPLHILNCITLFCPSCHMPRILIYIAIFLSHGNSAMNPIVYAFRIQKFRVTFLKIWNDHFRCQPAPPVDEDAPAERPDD
How it was run: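 A1 affinity measured by displacement of [3H]CHA (31 Ci/mmol) from bovine cortical membranes. Compounds in DMSO, final ≤2%. At least six concentrations spanning 3 orders of magnitude were used. Ki is the mean ± SEM of four separate assays, each run in triplicate.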

Adenosine receptor A1 [3] = target: T1, Adenosine receptor A1; experiment: Intrinsic activity towards Adenosine A1 receptor as displacement of [3H]DPCPX from bovine cortical membranes with 1 mM GTP
How it was run: (§1)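 A1 binding in bovine cortical membranes with [3H]DPCPX as radioligand. Run with 1 mM GTP and without GTP, and the GTP shift was taken from comparing the two conditions. Compounds in DMSO, final ≤2%.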

Adenosine receptor A1 [4] = target: T1, Adenosine receptor A1; experiment: Intrinsic activity towards Adenosine A1 receptor as displacement of [3H]DPCPX from bovine cortical membranes without GTP
How it was run: as §1

[5] = test system: Adenosine receptor A2a (Bos taurus); experiment: Displacement of [3H]-CGS- 21680 from adenosine A2a receptor in bovine striatal membrane at 10 uM.; details: Striatum
[6] = target: T2, Adenosine receptor A1 (Bos taurus) (UniProt P28190); experiment: Displacement of [3H]CHA from adenosine A1 receptor in bovine cortical membrane at 10 uM; format: cell membranes
T2 sequence (whole entry): T1 sequence (P28190 whole entry)
How it was run: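 Competition against [3H]CHA (31 Ci/mmol) for A1 sites in bovine cortical membranes. Compounds dissolved in DMSO, final DMSO ≤2%.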

Adenosine receptor A1 [7] = target: T1, Adenosine receptor A1; experiment: Intrinsic activity towards Adenosine A1 receptor using [3H]DPCPX from bovine cortical membranes without GTP
How it was run: as §1

[8] = test system: Adenosine receptor A3 (Bos taurus); experiment: Displacement of [125 I]AB-MECA from adenosine A3 receptor in bovine cortical membranes at 1 uM
[9] = target: T2, Adenosine receptor A1 (Bos taurus); experiment: GTP shift for Adenosine A1 receptor; format: functional
How it was run: as §1

Compound | Ki (Adenosine receptor A1 [2]) [nM] | inhibition [5] [%] | further results
O=c1c(-c2ccccc2)nnc2n(Cc3ccccc3)c3ccccc3n12 | 274 |  | Ki (Adenosine receptor A1 [3]): 184 nM; Ki (Adenosine receptor A1 [4]): 240 nM
C[C@H](Cc1ccccc1)Nc1ncnc2c1ncn2[C@@H]1O[C@H](CO)[C@@H](O)[C@H]1O [(R)-PIA] |  |  | Ki (Adenosine receptor A1 [3]): 19.9 nM; Ki (Adenosine receptor A1 [4]): 4.2 nM
Oc1c(-c2ccc(Cl)cc2)nnc2nc3ccccc3n12 |  | 8 | inhibition [6]: 44%
Oc1c(-c2cccs2)nnc2nc3ccccc3n12 | 293 |  | 
Cn1c2ccccc2n2c(=O)c(-c3ccc(O)cc3)nnc12 | 206 | 43 | 
Oc1c(-c2ccsc2)nnc2nc3ccccc3n12 | 119 |  | Ki [1]: 5 µM
Cn1c2ccccc2n2c(=O)c(-c3ccccc3)nnc12 | 63 | 25 | inhibition [8]: 0%; Ki (Adenosine receptor A1 [3]): 119 nM; GTP shift [9]: 1.3; Ki (Adenosine receptor A1 [4]): 93.1 nM
Cc1nnc2nc3ccccc3n2c1O | 3900 | 39 | 
Oc1c(-c2ccco2)nnc2nc3ccccc3n12 | 261 |  | 
Cn1c2ccccc2n2c(=O)c(-c3ccsc3)nnc12 | 78 | 55 | 
COc1ccc(-c2nnc3nc4ccccc4n3c2O)cc1OC | 1780 | 35 | 
O=c1c(-c2ccccc2)nnc2n(-c3ccccc3)c3ccccc3n12 | 18 |  | Ki (Adenosine receptor A1 [3]): 25 nM; Ki (Adenosine receptor A1 [4]): 24.7 nM
COc1ccc(-c2nnc3n(C)c4ccccc4n3c2=O)cc1 | 2050 | 7 | 
Oc1ccc(-c2nnc3nc4ccccc4n3c2O)cc1 | 249 |  | 
Cn1c2ccccc2n2c(=O)c(-c3ccc(O)c(O)c3)nnc12 | 459 |  | 
Oc1ccc(-c2nnc3nc4ccccc4n3c2O)cc1O | 470 |  | Ki [1]: 3.5 µM
Cn1c2ccccc2n2c(=O)c(-c3cccs3)nnc12 | 233 | 19 | 
O=c1c(-c2ccc(O)cc2)nnc2n(Cc3ccccc3)c3ccccc3n12 | 344 |  | 
O=c1c(-c2ccco2)nnc2n(Cc3ccccc3)c3ccccc3n12 | 990 |  | Ki [1]: 1.24 µM

The next lines start with results.

Ki (Adenosine receptor A1 [2]) [nM] | inhibition [5] [%] | Compound | further results
813 |  | Cn1c2ccccc2n2c(=O)c(-c3ccco3)nnc12 | Ki [1]: 6.3 µM
85 |  | Oc1c(-c2ccccc2)nnc2nc3ccccc3n12 | Ki (Adenosine receptor A1 [7]): 141 nM; Ki (Adenosine receptor A1 [3]): 197 nM
 | 0 | Cn1c2ccccc2n2c(=O)c(-c3ccc(Cl)cc3)nnc12 | inhibition [6]: 66%
 | 0 | Oc1cnnc2nc3ccccc3n12 | inhibition [6]: 34%
 | 8 | Cn1c2ccccc2n2c(=O)cnnc12 | inhibition [6]: 0%
 | 18 | COc1ccc(-c2nnc3n(C)c4ccccc4n3c2=O)cc1OC | inhibition [6]: 24%
446 | 60 | O=c1c(-c2ccsc2)nnc2n(Cc3ccccc3)c3ccccc3n12 | 
 | 16 | COc1ccc(-c2nnc3nc4ccccc4n3c2O)cc1 | inhibition [6]: 30%
 | 0 | Cc1nnc2n(C)c3ccccc3n2c1=O | inhibition [6]: 46%
315 |  | O=c1c(-c2ccco2)nnc2n(-c3ccccc3)c3ccccc3n12 | 
